In PMC5531262 (Messenger (Los Angeles, Calif. : Print), 2016):
pEC50: −log10 of the molar value. “And” between values parts separate entries of the source, which are not always exact repeats. Identical values can stand only once.

What was measured:
Format in all cases: biochemical, Lytechinus pictus
[1] = test system: IP3-induced Ca^2+ release (IP3Rs); assay: IP3-induced Ca^2+ release in sea urchin egg homogenate
In short: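 Lytechinus pictus egg homogenate (GluIM, pH 7.2, with ATP-regenerating system) diluted 20-fold over 3 h at 17°C to 2.5% v/v. Fluo-3 3 μM final, ex 506/em 526 nm, stirred cuvette. Test compound or DMSO preincubated 2 min, then sub-maximal IP3 chosen from a dose-response curve. Signal calibrated to [Ca2+] with 0.5 mM EGTA then 10 mM CaCl2. Sigmoidal fit; mean ± SEM, n = 4–7.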

[2] = test system: cADPR-induced Ca^2+ release (RyRs); assay: cADPR-induced Ca^2+ release in sea urchin egg homogenate
In short: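 Egg homogenate from Lytechinus pictus diluted 20-fold over 3 h at 17°C in GluIM with ATP regeneration; 3 μM Fluo-3 final, calibrated with EGTA/CaCl2. Test compound or DMSO preincubated 2 min before 0.3 μM cADPR (sub-maximal). For the time course, 30 μM test compound was preincubated 10–120 s. cADPR concentration-response was run after 2 min with 30 μM or DMSO. Sigmoidal fits; mean ± SEM, n = 4–9.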

[3] = test system: caffeine-induced Ca^2+ release (RyRs); assay: caffeine-induced Ca^2+ release in sea urchin egg homogenate; conditions: 10 mM caffeine
In short: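 Lytechinus pictus egg homogenate loaded with Ca2+ by 20-fold dilution over 3 h at 17°C in GluIM plus ATP-regenerating system; Fluo-3 3 μM final, stirred cuvette, ex 506/em 526 nm. Test compound preincubated 2 min, then 10 mM caffeine. Fluorescence converted to [Ca2+] using 0.5 mM EGTA and 10 mM CaCl2 for Fmin/Fmax. Sigmoidal concentration-response fit; mean ± SEM, n = 4–7.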

O=P(O)(O)O[C@@H]1[C@H](O)[C@H](O)[C@@H](OP(=O)(O)O)[C@H](OP(=O)(O)O)[C@H]1O [IP3, inositol 1,4,5-trisphosphate]
raw control ∆[Ca^2+] with IP3 ([1]; sub-maximal IP3, no inhibitor): 94 ± 1 nM

c1ccc(CN(CCN(Cc2ccccn2)Cc2ccccn2)Cc2ccccn2)nc1 [TPEN, N,N,N’,N’- tetrakis(2-pyridylmethyl)ethylenediamine]
effect on cADPR-induced Ca^2+ release ([2]; preincubation 2 minutes, then 0.3 μM cADPR, magnitude and kinetics): inhibited cADPR-induced Ca^2+ release

N=c1c2ncn3c2ncn1[C@@H]1O[C@H](COP(=O)(O)OP(=O)(O)OC[C@H]2O[C@@H]3[C@H](O)[C@@H]2O)[C@@H](O)[C@H]1O [cADPR]
raw control response ∆[Ca^2+] with cADPR ([2]; 0.3 μM cADPR, no inhibitor): 72 ± 5 nM and 76 ± 4 nM and 72 ± 4 nM and 85 ± 3 nM and 75 ± 4 nM
pEC50 ([2]; read-out: EC50 of cADPR for Ca^2+ release (concentration-response curve), sea urchin egg homogenate, Fig. 2b): ~6.60

Cn1c(=O)c2c(ncn2C)n(C)c1=O [caffeine]
raw control ∆[Ca^2+] with caffeine ([3]; no inhibitor): 80 ± 5 nM

COc1ccccc1OCCNCC(O)COc1cccc2[nH]c3ccccc3c12 (stereo not drawn) [carvedilol]
inhibition of cADPR-induced Ca^2+ release (extent) ([2]; 0.3 μM cADPR, extent of inhibition at high carvedilol concentration): > 80%
time of preincubation to maximal suppression of cADPR-induced Ca^2+ release ([2]; carvedilol 30 μM, no further inhibition at longer incubations): ≤ 10 s
inhibition of IP3-induced Ca^2+ release (extent) ([1]; sub-maximal IP3, preincubation 2 minutes, Fig. 4): 47%
inhibition of caffeine-induced Ca^2+ release (extent) ([3]; preincubation 2 minutes): > 80%
